Measured values from PMC9291822 (British Journal of Clinical Pharmacology, 2021).
Like-named read-outs stand apart in the source and are kept apart here.

Columns and labels:
[1] = multiple dosing of capmatinib; cited from earlier work
[2] = assay type: in vivo, human; conditions: for AUCinf of metabolite, GM / AUCinf of metabolite, mean (SD) / AUClast of metabolite, GM / AUClast of metabolite, mean (SD) / Cmax of metabolite, GM / Cmax of metabolite, mean (SD) / Metabolite ratio of AUCinf, GM / Metabolite ratio of AUCinf, mean (SD) / Metabolite ratio of AUClast, GM / Metabolite ratio of AUClast, mean (SD) / Tmax of metabolite, median (range) / t½ of metabolite, GM / t½ of metabolite, mean (SD): after capmatinib single oral dose 200 mg
Outline: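 Adults aged 18–75 with hepatic impairment (Child–Pugh A/B/C, also reclassified by NCI Organ Dysfunction Working Group criteria) or normal function, matched on age, weight and sex. Overnight fast (≥10 h), single oral 200 mg (2 × 100 mg tablets), fasting ≥4 h post-dose. Plasma sampled predose to 72 h; parent and metabolite measured by validated LC-MS/MS (LLOQ ~1.00 ng/mL). Noncompartmental analysis; GM ratios vs normal with 90% CIs.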

[3] = mild (n = 6), listed as M16 (CMN288)
[4] = moderate (n = 8), listed as M16 (CMN288)
[5] = normal (n = 9), listed as M16 (CMN288)
[6] = severe (n = 6), listed as M16 (CMN288)

Compound: CNC(=O)c1ccc(-c2nn3c(Cc4ccc5ncccc5c4)cnc3[nH]c2=O)cc1F [CMN288]
- accumulation of metabolite after multiple dosing [1]: does not accumulate
- AUCinf of metabolite, GM ([2]; mild (n = 6)): 2190 ng·h/mL
- AUCinf of metabolite, mean (SD) ([2]; mild (n = 6)): 2300 (691) ng × h/mL
- AUClast of metabolite, GM ([2]; mild (n = 6)): 2150 ng·h/mL
- AUClast of metabolite, mean (SD) ([2]; mild (n = 6)): 2250 (677) ng × h/mL
- Cmax of metabolite, GM ([2]; mild (n = 6)): 423 ng/mL
- Cmax of metabolite, mean (SD) ([2]; mild (n = 6)): 492 (272) ng/mL
- Metabolite ratio of AUCinf, GM ([2]; mild (n = 6)): 0.440 (23.8) fold
- Metabolite ratio of AUCinf, mean (SD) ([2]; mild (n = 6)): 0.450 (0.0988) fold
- Metabolite ratio of AUClast, GM ([2]; mild (n = 6)): 0.437 (24.1) fold
- Metabolite ratio of AUClast, mean (SD) ([2]; mild (n = 6)): 0.447 (0.100) fold
- Tmax of metabolite, median (range) ([2]; mild (n = 6)): 1.00 (1.00–2.00) h
- t½ of metabolite, GM ([2]; mild (n = 6)): 6.84 h
- t½ of metabolite, mean (SD) ([2]; mild (n = 6)): 7.86 (5.49) h
- Metabolite ratio of AUCinf, GM [2, 3]: 0.440 fold
- Metabolite ratio of AUClast, GM [2, 3]: 0.437 fold
- AUCinf of metabolite, GM ([2]; moderate (n = 8)): 3400 ng·h/mL
- AUCinf of metabolite, mean (SD) ([2]; moderate (n = 8)): 3850 (2490) ng × h/mL
- AUClast of metabolite, GM ([2]; moderate (n = 8)): 3370 ng·h/mL
- AUClast of metabolite, mean (SD) ([2]; moderate (n = 8)): 3830 (2490) ng × h/mL
- Cmax of metabolite, GM ([2]; moderate (n = 8)): 587 ng/mL
- Cmax of metabolite, mean (SD) ([2]; moderate (n = 8)): 738 (645) ng/mL
- Metabolite ratio of AUCinf, GM ([2]; moderate (n = 8)): 0.573 (67.7) fold
- Metabolite ratio of AUCinf, mean (SD) ([2]; moderate (n = 8)): 0.680 (0.443) fold
- Metabolite ratio of AUClast, GM ([2]; moderate (n = 8)): 0.573 (68.0) fold
- Metabolite ratio of AUClast, mean (SD) ([2]; moderate (n = 8)): 0.680 (0.445) fold
- Tmax of metabolite, median (range) ([2]; moderate (n = 8)): 1.00 (1.00–3.00) h
- t½ of metabolite, GM ([2]; moderate (n = 8)): 6.42 h
- t½ of metabolite, mean (SD) ([2]; moderate (n = 8)): 7.32 (5.16) h
- Metabolite ratio of AUCinf, GM [2, 4]: 0.573 fold
- Metabolite ratio of AUClast, GM [2, 4]: 0.573 fold
- AUCinf of metabolite, GM ([2]; normal (n = 9)): 4560 ng·h/mL
- AUCinf of metabolite, mean (SD) ([2]; normal (n = 9)): 4820 (1880) ng × h/mL
- AUClast of metabolite, GM ([2]; normal (n = 9)): 4520 ng·h/mL
- AUClast of metabolite, mean (SD) ([2]; normal (n = 9)): 4780 (1880) ng × h/mL
- Cmax of metabolite, GM ([2]; normal (n = 9)): 1010 ng/mL
- Cmax of metabolite, mean (SD) ([2]; normal (n = 9)): 1050 (328) ng/mL
- Metabolite ratio of AUCinf, GM ([2]; normal (n = 9)): 0.704 (24.1) fold
- Metabolite ratio of AUCinf, mean (SD) ([2]; normal (n = 9)): 0.722 (0.181) fold
- Metabolite ratio of AUClast, GM ([2]; normal (n = 9)): 0.702 (24.0) fold
- Metabolite ratio of AUClast, mean (SD) ([2]; normal (n = 9)): 0.720 (0.180) fold
- Tmax of metabolite, median (range) ([2]; normal (n = 9)): 1.50 (1.00–2.00) h
- t½ of metabolite, GM ([2]; normal (n = 9)): 9.96 h
- t½ of metabolite, mean (SD) ([2]; normal (n = 9)): 11.4 (6.92) h
- Metabolite ratio of AUCinf, GM [2, 5]: 0.704 fold
- Metabolite ratio of AUClast, GM [2, 5]: 0.702 fold
- AUCinf of metabolite, GM ([2]; severe (n = 6)): 2130 ng·h/mL
- AUCinf of metabolite, mean (SD) ([2]; severe (n = 6)): 2350 (1200) ng × h/mL
- AUClast of metabolite, GM ([2]; severe (n = 6)): 2110 ng·h/mL
- AUClast of metabolite, mean (SD) ([2]; severe (n = 6)): 2330 (1210) ng × h/mL
- Cmax of metabolite, GM ([2]; severe (n = 6)): 262 ng/mL
- Cmax of metabolite, mean (SD) ([2]; severe (n = 6)): 287 (130) ng/mL
- Metabolite ratio of AUCinf, GM ([2]; severe (n = 6)): 0.266 (32.2) fold
- Metabolite ratio of AUCinf, mean (SD) ([2]; severe (n = 6)): 0.276 (0.0802) fold
- Metabolite ratio of AUClast, GM ([2]; severe (n = 6)): 0.264 (32.2) fold
- Metabolite ratio of AUClast, mean (SD) ([2]; severe (n = 6)): 0.274 (0.0795) fold
- Tmax of metabolite, median (range) ([2]; severe (n = 6)): 3.00 (1.50–6.00) h
- t½ of metabolite, GM ([2]; severe (n = 6)): 5.87 h
- t½ of metabolite, mean (SD) ([2]; severe (n = 6)): 5.93 (0.907) h
- Metabolite ratio of AUCinf, GM [2, 6]: 0.266 fold
- Metabolite ratio of AUClast, GM [2, 6]: 0.264 fold
- decrease in metabolite GM AUCinf vs. normal group ([2]; mild group): 52.0%
- decrease in metabolite GM AUClast vs. normal group ([2]; mild group): 52.4%
- decrease in metabolite GM Cmax vs. normal group ([2]; mild group): 58.1%
- decrease in metabolite GM t1/2 vs. normal group ([2]; mild group): 31.3%
- decrease in metabolite GM AUCinf vs. normal group ([2]; moderate group): 25.4%
- decrease in metabolite GM AUClast vs. normal group ([2]; moderate group): 25.4%
- decrease in metabolite GM Cmax vs. normal group ([2]; moderate group): 41.9%
- decrease in metabolite GM t1/2 vs. normal group ([2]; moderate group): 35.5%
- decrease in metabolite GM AUCinf vs. normal group ([2]; severe group): 53.3%
- decrease in metabolite GM AUClast vs. normal group ([2]; severe group): 53.3%
- decrease in metabolite GM Cmax vs. normal group ([2]; severe group): 74.1%
- decrease in metabolite GM t1/2 vs. normal group ([2]; severe group): 41.1%
- decrease in metabolite GM AUCinf and AUClast vs. normal hepatic function ([2]; the 3 hepatic impairment groups): 25–53%
